Here are results for 25 molecules from ChEMBL document CHEMBL1129404, “6-phenyl-1,4-dihydropyridine derivatives as potent and selective A3 adenosine receptor antagonists” (J Med Chem, 1996).

One assay addresses T1, Adenosine receptor A1 (Rattus norvegicus) (UniProt P25099).
T1 sequence (whole entry): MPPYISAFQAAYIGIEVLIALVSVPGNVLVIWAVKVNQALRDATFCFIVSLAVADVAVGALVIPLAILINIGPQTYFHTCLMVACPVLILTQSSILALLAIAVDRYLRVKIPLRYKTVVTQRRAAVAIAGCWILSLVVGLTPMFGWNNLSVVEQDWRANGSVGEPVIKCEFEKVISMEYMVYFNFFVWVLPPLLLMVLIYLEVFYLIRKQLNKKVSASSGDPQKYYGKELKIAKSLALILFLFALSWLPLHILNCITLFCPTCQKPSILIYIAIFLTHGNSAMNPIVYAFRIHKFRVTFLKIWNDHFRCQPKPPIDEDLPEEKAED
Description: Binding affinity for Adenosine A1 receptor of rat cerebral cortex membrane with [3H](R)-PIA. Format: tissue-based.
Conditions: not given
A digest of the protocol: (§1)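 Rat cerebral cortex membranes prepared with adenosine deaminase (3 units/mL), preincubated 30 min at 30 °C, with deaminase also present during incubation with [3H]-(R)-PIA. Competitor used at five or more concentrations spanning 3 orders of magnitude.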
Regarding `CCOC(=O)C1=C(c2ccccc2)N=C(C)/C(=C(/O)OCc2ccccc2)C1/C=C/c1ccccc1` (stereo not given), the Inhibition (at concentration M) was less than 10%.

In another assay the target is Adenosine receptor A2a (Rattus norvegicus) (UniProt P30543). Description: Binding affinity for Adenosine A2A receptor in rat striatal membrane with [3H]-CGS- 21680. The assay is classed as cell membranes. The arrangement: concentration or dose not given beside the values. The following applies: Striatum.
Chain of Adenosine receptor A2a (Rattus norvegicus) (P30543 whole entry): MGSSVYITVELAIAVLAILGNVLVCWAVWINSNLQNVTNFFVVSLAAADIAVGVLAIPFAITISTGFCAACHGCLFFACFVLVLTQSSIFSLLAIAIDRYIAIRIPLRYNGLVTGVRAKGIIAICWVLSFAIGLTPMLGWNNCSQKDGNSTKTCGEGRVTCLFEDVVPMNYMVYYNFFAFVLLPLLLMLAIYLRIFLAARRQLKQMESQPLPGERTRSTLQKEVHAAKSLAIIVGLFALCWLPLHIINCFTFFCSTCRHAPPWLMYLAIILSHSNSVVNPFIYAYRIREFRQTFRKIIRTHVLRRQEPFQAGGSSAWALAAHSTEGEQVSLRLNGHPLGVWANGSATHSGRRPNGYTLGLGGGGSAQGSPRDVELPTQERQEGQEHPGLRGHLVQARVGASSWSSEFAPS
Molecule `CCOC(=O)C1=C(c2ccccc2)N=C(C)/C(=C(/O)OCc2ccccc2)C1C#Cc1ccccc1` (stereo not given) yielded an Inhibition (at concentration M) of less than 10%.
Take `CCOC(=O)C1=C(c2ccccc2)N=C(C)/C(=C(/O)OCC)C1C#Cc1ccccc1` (stereo not given): the Inhibition (at concentration M) came to 26%.
On to `CCOC(=O)C1=C(c2ccc(C)cc2)N=C(C)/C(=C(/O)OCC)C1/C=C/c1ccccc1` (stereo not given), for which the Inhibition (at concentration M) was found to be 37%.
On the same count and under the same terms, in the case of `CCO/C(O)=C1\C(C)=NC(c2ccccc2)=C(C(=O)OCc2ccccc2)C1/C=C/c1ccccc1` (stereo not given) it was 15%; in that of `CCO/C(O)=C1\C(C)=NC(c2ccccc2)=C(C(=O)OCc2ccccc2)C1C#Cc1ccccc1` (stereo not given), less than 10%; in that of `CCOC(=O)C1=C(c2ccccc2)N=C(C)/C(=C(/O)OCC)C1C=C(c1ccccc1)c1ccccc1` (stereo not given), 12%.

In the next assay the target is T1, Adenosine receptor A1 (Rattus norvegicus). Description: Binding affinity for Adenosine A1 receptor in rat cerebral cortex membrane with [3H]-(R)-PIA. Format: cell membranes.
Conditions: not given
A digest of the protocol:
as §1
Molecule `CCOC(=O)C1=C(c2ccccc2)N=C(C)/C(=C(/O)OCc2ccccc2)C1C#Cc1ccccc1` (stereo not given) came in with an Inhibition (at concentration M) of 24%.
The same measure, in the same setting: in the case of `CCO/C(O)=C1\C(C)=NC(c2ccccc2)=C(C(=O)OCc2ccccc2)C1/C=C/c1ccccc1` (stereo not given) it was 35%.

The target is the same in another assay. Description: Binding affinity for Adenosine A1 receptor in rat cerebral cortex membrane with [3H](R)-PIA. Format: cell membranes. The following applies: concentration not given here. A digest of the protocol:
as §1
In turn, `CCOC(=O)C1=C(c2ccccc2)N=C(C)/C(=C(/O)OCc2ccccc2)C1/C=C/c1ccc([N+](=O)[O-])cc1` (stereo not given) returned an inhibition of less than 10%.
In turn, `CCO/C(O)=C1\C(C)=NC(c2ccccc2)=C(C(=O)OCc2ccccc2)C1/C=C/c1ccc([N+](=O)[O-])cc1` (stereo not given) registered an inhibition of 33%.

The target in another assay is Adenosine receptor A2a (Rattus norvegicus) (UniProt P30543). Put plainly: Inhibition of [3H]-CGS- 21680 binding to Adenosine A2A receptor of rat striatal membrane. The arrangement: concentration or dose not given beside the values. The note with it: concentration not given here.
The molecule `CCOC(=O)c1c(C)nc(-c2ccccc2)c(C(=O)OCc2ccccc2)c1C#Cc1ccccc1` came in with an inhibition of 43%.
Same read-out and setting: the figure for `CCOC(=O)C1=C(c2ccoc2)N=C(C)/C(=C(/O)OCC)C1/C=C/c1ccccc1` (stereo not given) is 35%; for `CCOC(=O)C1=C(c2ccccc2)N=C(C)/C(=C(/O)OCC)C1/C=C/c1ccccc1[N+](=O)[O-]` (stereo not given) it is less than 10%.
As for `CCOC(=O)C1=C(C)NC(C)=C(C(=O)OCc2ccccc2)C1/C=C/c1ccccc1` (stereo not given), the inhibition came out at 14%.
`CCOC(=O)C1=C(c2ccsc2)N=C(C)/C(=C(/O)OCC)C1/C=C/c1ccccc1` (stereo not given) displayed an inhibition of less than 10%.
Consider `CCOC(=O)C1=C(c2ccccc2)N=C(C)/C(=C(/O)OCC)C1/C=C/c1ccc([N+](=O)[O-])cc1` (stereo not given), for which the inhibition worked out at 33%.
`CCOC(=O)C1=C(c2ccccc2)N=C(C)/C(=C(/O)OCc2ccccc2)C1/C=C/c1ccc([N+](=O)[O-])cc1` (stereo not given): the inhibition was less than 10%.
Molecule `CCOC(=O)C1=C(c2ccc(Cl)cc2)N=C(C)/C(=C(/O)OCC)C1/C=C/c1ccccc1` (stereo not given) returned an inhibition of 12%.
In the case of `CCO/C(O)=C1\C(C)=NC(c2ccccc2)=C(C(=O)OCc2ccccc2)C1/C=C/c1ccc([N+](=O)[O-])cc1` (stereo not given), the inhibition is less than 10%.
Molecule `CCOC(=O)C1=C(c2ccccc2)N=C(C)/C(=C(/O)OCC)C1/C=C/c1ccccc1OC` (stereo not given) gave an inhibition of 17%.
Consider `CCOC(=O)C1=C(c2ccc(OC)cc2)N=C(C)/C(=C(/O)OCC)C1/C=C/c1ccccc1` (stereo not given), for which the inhibition was less than 10%.

The target in the next assay is Adenosine receptor A2a (Rattus norvegicus, UniProt P30543). Put plainly: Displacement of [3H]-CGS- 21680 from Adenosine A2A receptor of rat striatal membrane.
Chain of Adenosine receptor A2a (P30543 whole entry): as above
Conditions: not given
In general terms: Loss of bound radioactivity is the signal in a displacement assay; it reports binding, not function.
With `CCO/C(O)=C1\C(C)=NC(c2ccccc2)=C(C(=O)OCc2ccccc2)C1C` (stereo not given), the affinity, expressed as Ki, was 3.15 µM.
With `CCOC(=O)C1=C(c2ccccc2)N=C(C)/C(=C(/O)OCC)C1CC` (stereo not given), the affinity, expressed as Ki, was 14.5 µM.
`CCO/C(O)=C1\C(C)=NC(C)=C(C(=O)OC)C1CC` (stereo not given) came in with a Ki of 7.89 µM.
On the same count and under the same terms, the figure for `CCOC(=O)C1=C(C)N=C(C)/C(=C(/O)OCC)C1/C=C/c1ccccc1` (stereo not given) is 9.23 µM; for `CCOC(=O)c1c(C)nc(-c2ccccc2)c(C(=O)OCC)c1/C=C/c1ccccc1` it is 2.4 µM.

Test system in the next assay: not listed separately
Description: Relative affinities for rat adenosine A1 and human adenosine A3 receptors.
Conditions: not given
A digest of the protocol:
(§2)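 Ratio of Ki values: rat A1 ([3H]-(R)-PIA, rat cortical membranes) over human A3 ([125I]AB-MECA, HEK-293 membranes), each Ki derived by Cheng-Prusoff from competition curves.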
In the case of `CCOC(=O)c1c(C)nc(-c2ccccc2)c(C(=O)OCC)c1C`, the Selectivity ratio was determined as 1.7.

Test system in a further assay: not listed separately
Description: Relative binding affinities for rat adenosine A1 and human adenosine A3 receptors; Selectivity ratio.
Conditions: not given
A digest of the protocol:
as §2
Consider `CCOC(=O)c1c(C)nc(-c2ccccc2)c(C(=O)OCc2ccccc2)c1C#Cc1ccccc1`, for which the Ratio is 4.2.
For the molecule `CCOC(=O)C1=C(C)NC(C)=C(C(=O)OC)C1/C=C/c1ccccc1` (stereo not given), the Ratio came to 24.

Broadly, the inhibition is the share of the control response that was lost under treatment. A word on the Ki: it is the dissociation constant of the complex between target and ligand, obtained from inhibition or displacement.
